Data as given in ChEMBL document CHEMBL3286129, “Optimization of peptidomimetic boronates bearing a P3 bicyclic scaffold as proteasome inhibitors” (Eur J Med Chem, 2014).
Calls of active or inactive are those of the source. The rule behind the calls is not given here.

Key:
[1] = Cytotoxicity against human NSCLC cells assessed as cell growth at 10 uM relative to control; format: functional; conditions: read-out: Activity
Outline: (§1)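 Single-concentration screen against a panel of human cancer cell lines. Each value is the mean percent growth across the cell lines of that tumour subpanel.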

[2] = tested on: M14; experiment: Growth inhibition of human M14 cells; format: functional
[3] = Growth inhibition of human HCT15 cells; format: functional
[4] = tested on: HOP-62; experiment: Growth inhibition of human HOP62 cells; format: functional
[5] = tested on: NCI-H23; experiment: Growth inhibition of human NCI-H23 cells; format: functional
[6] = tested on: NCI-H226; experiment: Growth inhibition of human NCI-H226 cells; format: functional
[7] = tested on: HL-60(TB); experiment: Growth inhibition of human HL-60(TB) cells; format: functional
[8] = Growth inhibition of human UACC62 cells; format: functional; conditions: UACC-62
[9] = tested on: CAKI-1; experiment: Growth inhibition of human CAKI-1 cells; format: functional
[10] = Growth inhibition of human SF539 cells; format: functional
[11] = Growth inhibition of human MOLT4 cells; format: functional
[12] = Growth inhibition of human HOP92 cells; format: functional
[13] = tested on: SR; experiment: Growth inhibition of human SR cells; format: functional
[14] = target: Proteasome Macropain subunit (Homo sapiens) (UniProt P49721); experiment: Inhibition of trypsin-like activity of 20S proteasome in human erythrocytes using Boc-Leu-Arg-Arg-AMC as substrate by fluorescence assay; format: cell-based
Chain of Proteasome Macropain subunit (Homo sapiens) (P49721 whole entry): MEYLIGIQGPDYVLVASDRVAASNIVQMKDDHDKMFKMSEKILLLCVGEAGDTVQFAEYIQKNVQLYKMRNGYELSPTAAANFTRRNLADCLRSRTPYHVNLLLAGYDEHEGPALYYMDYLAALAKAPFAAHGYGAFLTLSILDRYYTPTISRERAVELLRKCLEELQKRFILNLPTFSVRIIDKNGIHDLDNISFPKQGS
Outline: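 Human 20S proteasome 0.0025 mg/mL at 30 °C in 50 mM Tris pH 7.4, 50 mM NaCl, 0.5 mM EDTA, 0.03% SDS, 7.5% DMSO. Varied inhibitor concentrations; AMC release monitored continuously for 10 min, ex 380/em 460 nm. Ki derived from progress-curve IC50 fit.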

[15] = Cytotoxicity against human colon cancer cells assessed as cell growth at 10 uM relative to control; format: functional; conditions: Cancer cell lines, read-out: Activity; outline: as §1
[16] = tested on: T47D; experiment: Growth inhibition of human T47D cells; format: functional
[17] = Growth inhibition of human Hs 578T cells; format: functional
[18] = tested on: SK-MEL-28; experiment: Growth inhibition of human SK-MEL-28 cells; format: functional
[19] = tested on: 786-0; experiment: Growth inhibition of human 786-0 cells; format: functional
[20] = Growth inhibition of human LOXIMVI cells; format: functional; conditions: LOX IMVI
[21] = tested on: NCI-H522; experiment: Growth inhibition of human NCI-H522 cells; format: functional
[22] = tested on: SK-MEL-2; experiment: Growth inhibition of human SK-MEL-2 cells; format: functional
[23] = Growth inhibition of human NCI-ADR-RES cells; format: functional
[24] = tested on: TK-10; experiment: Growth inhibition of human TK10 cells; format: functional
[25] = tested on: SK-MEL-5; experiment: Growth inhibition of human SK-MEL-5 cells; format: functional
[26] = Growth inhibition of human OVCAR3 cells; format: functional; conditions: OVCAR-3
[27] = tested on: IGROV-1; experiment: Growth inhibition of human IGROV1 cells; format: functional
[28] = Cytotoxicity against human breast cancer cells assessed as cell growth at 10 uM relative to control; format: functional; conditions: Cancer cell lines, read-out: Activity; outline: as §1
[29] = target: T1, Proteasome Macropain subunit MB1 (Homo sapiens, UniProt P28074); experiment: Inhibition of chymotrypsin-like activity of 20S proteasome in human erythrocytes using Suc-Leu-Leu-Val-Tyr-AMC as substrate by fluorescence assay; conditions: read-out: Ki
T1 sequence (P28074 whole entry): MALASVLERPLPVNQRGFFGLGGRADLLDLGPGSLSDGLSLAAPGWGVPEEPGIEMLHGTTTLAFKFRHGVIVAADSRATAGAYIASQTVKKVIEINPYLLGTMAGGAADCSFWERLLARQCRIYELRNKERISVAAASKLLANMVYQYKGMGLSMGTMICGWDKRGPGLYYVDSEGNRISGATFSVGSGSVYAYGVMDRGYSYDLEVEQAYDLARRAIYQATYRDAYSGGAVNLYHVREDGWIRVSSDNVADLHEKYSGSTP

[30] = tested on: DU-145; experiment: Growth inhibition of human DU145 cells; format: functional
[31] = tested on: SNB-75; experiment: Growth inhibition of human SNB75 cells; format: functional
[32] = Cytotoxicity against human prostate cancer cells assessed as cell growth at 10 uM relative to control; format: functional; conditions: Cancer cell lines, read-out: Activity; outline: as §1
[33] = Cytotoxicity against human CNSC cells assessed as cell growth at 10 uM relative to control; format: functional; conditions: read-out: Activity; outline: as §1
[34] = tested on: SN12C; experiment: Growth inhibition of human SN12C cells; format: functional
[35] = tested on: ACHN; experiment: Growth inhibition of human ACHN cells; format: functional
[36] = tested on: HCT-116; experiment: Growth inhibition of human HCT116 cells; format: functional
[37] = tested on: COLO 205; experiment: Growth inhibition of human COLO205 cells; format: functional
[38] = Growth inhibition of human SF295 cells; format: functional; conditions: SF-295
[39] = read-out: LC50 (the source's name)

Compound `CC(C)C[C@H](NC(=O)CCn1ccc2ncccc2c1=O)B(O)O` has a growth at 10 µM [1] of 80.3%, a GI50 [2] of 4.11 µM and an LC50 (concentration killing 50% of cells) [2] of 97.9 µM. For the same compound, the TGI [2] was 22.3 µM, the GI50 ([3]; HCT-15) was 21.3 µM and the TGI ([3]; HCT-15) was greater than 100 µM. It also gave a CC50 ([3]; HCT-15, read-out: LC50 (the source's name)) greater than 100 µM, a GI50 [4] of 29.8 µM and a TGI [4] greater than 100 µM. For the same compound, the CC50 [4, 39] was greater than 100 µM, the GI50 [5] was 25.4 µM and the TGI [5] was greater than 100 µM. For the same compound, the CC50 [5, 39] was greater than 100 µM, the GI50 [6] was 2.68 µM and the TGI [6] was 8.9 µM. It also gave a CC50 [6, 39] of 48 µM, a GI50 [7] of 6.88 µM and a TGI [7] greater than 100 µM. For the same compound, the GI50 [8] was 5.55 µM, the LC50 (concentration killing 50% of cells) [8] was greater than 100 µM and the TGI [8] was 48.8 µM. It also gave a GI50 [9] of 19.4 µM, a TGI [9] greater than 100 µM and a CC50 [9, 39] greater than 100 µM. It also gave a GI50 ([10]; SF-539) of 2.76 µM, a TGI ([10]; SF-539) of 8.38 µM and a CC50 ([10]; SF-539, read-out: LC50 (the source's name)) greater than 100 µM. It also gave a GI50 ([11]; MOLT-4) of 3.3 µM, a TGI ([11]; MOLT-4) greater than 100 µM and a CC50 ([11]; MOLT-4, read-out: LC50 (the source's name)) greater than 100 µM. It also gave a GI50 ([12]; HOP-92) of 16.8 µM, a TGI ([12]; HOP-92) of 71.3 µM and a CC50 ([12]; HOP-92, read-out: LC50 (the source's name)) greater than 100 µM. It also gave a GI50 [13] of 3.18 µM, a TGI [13] greater than 100 µM and a CC50 [13, 39] greater than 100 µM. For the same compound, the inhibition [14] was “inactive”, the growth at 10 µM [15] was 78.1% and the GI50 [16] was 4.67 µM. It also gave a TGI [16] greater than 100 µM, a CC50 [16, 39] greater than 100 µM and a GI50 [17] of 15.6 µM. The TGI [17] was greater than 100 µM, the CC50 [17, 39] was greater than 100 µM and the GI50 [18] was 7.17 µM. It also gave a TGI [18] greater than 100 µM, a CC50 [18, 39] greater than 100 µM and a GI50 [19] of 7.94 µM. The TGI [19] was greater than 100 µM, the CC50 [19, 39] was greater than 100 µM and the GI50 [20] was 6.37 µM. It also gave a TGI [20] of 28.4 µM, a CC50 [20, 39] greater than 100 µM and a GI50 [21] of 4.66 µM. It also gave an LC50 [21] greater than 100 µM, a TGI [21] of 21.7 µM and a GI50 [22] of 18.3 µM. The LC50 [22] was greater than 100 µM, the TGI [22] was greater than 100 µM and the GI50 [23] was greater than 100 µM. It also gave an LC50 [23] greater than 100 µM, a TGI [23] greater than 100 µM and a GI50 [24] of 5.16 µM. It also gave an LC50 [24] greater than 100 µM, a TGI [24] of 47.7 µM and a GI50 [25] of 4.03 µM. The LC50 (concentration killing 50% of cells) [25] was greater than 100 µM, the TGI [25] was 22.1 µM and the GI50 [26] was 4.65 µM. The LC50 (concentration killing 50% of cells) [26] was greater than 100 µM, the TGI [26] was 31.9 µM and the GI50 [27] was 60.2 µM. For the same compound, the LC50 [27] was greater than 100 µM, the TGI [27] was greater than 100 µM and the growth at 10 µM [28] was 68%. For the same compound, the Ki [29] was 0.057 µM, the GI50 [30] was 32.7 µM and the TGI [30] was greater than 100 µM. The CC50 [30, 39] was greater than 100 µM, the GI50 [31] was 13.3 µM and the LC50 [31] was greater than 100 µM. It also gave a TGI [31] of 44.9 µM, a growth at 10 µM [32] of 98.5% and a growth at 10 µM [33] of 82.9%. The GI50 [34] was 18 µM, the TGI [34] was greater than 100 µM and the CC50 [34, 39] was greater than 100 µM. For the same compound, the GI50 [35] was 9.15 µM, the TGI [35] was greater than 100 µM and the CC50 [35, 39] was greater than 100 µM. For the same compound, the GI50 [36] was 3.3 µM, the LC50 [36] was 86.2 µM and the TGI [36] was 16.5 µM. It also gave a GI50 [37] of 10 µM, a TGI [37] greater than 100 µM and a CC50 [37, 39] greater than 100 µM. It also gave a GI50 [38] of 8.92 µM, an LC50 [38] greater than 100 µM and a TGI [38] of 36 µM.
